# Data from ChEMBL document CHEMBL1833848, “New betulinic acid derivatives as potent proteasome inhibitors” (Bioorg Med Chem Lett, 2011).
# Activity calls are given as the source filed them. The rule behind the calls is not given here. Where a SMILES comes first, the peptide text is derived from it.
# Legend:
# [1] = Inhibition of human 20S proteasome chymotrypsin-like activity using Suc-Leu-Leu-Val-Tyr-AMC fluorogenic substrate by fluorimetry
# Method in brief: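 IC50 values are the averages of three independent experiments.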
# [2] = test system: Human immunodeficiency virus 1; test: Antiviral activity against HIV1; assay type: functional, organism-based
# Homo sapiens [3] = species on record: Homo sapiens; test: Inhibition of human 20S proteasome caspase-like activity using (Z)-LLE-bNA fluorogenic substrate by fluorimetry
# [4] = Inhibition of human 20S proteasome trypsin-like activity using Bz-VGR-AMC fluorogenic substrate by fluorimetry
# [5] = test system: Human immunodeficiency virus 1; test: Antiviral activity against drug-resistant HIV1 isolate; assay type: functional, organism-based
# Homo sapiens [6] = species on record: Homo sapiens; test: Ratio of lactacystin IC50 to compound IC50 for human 20S proteasome
# Homo sapiens [7] = species on record: Homo sapiens; test: Ratio of LLM-F IC50 to compound IC50 for human 20S proteasome
# Homo sapiens [8] = species on record: Homo sapiens; test: Ratio of bevirimat IC50 to compound IC50 for human 20S proteasome
SMILES,IC50 [1],other results
"C=C(COCC)[C@@H]1CC[C@]2(C(=O)N[C@@H](CC(C)C)C(=O)O)CC[C@]3(C)[C@H](CC[C@H]4C3(C)CC[C@H]3C(C)(C)[C@@H](O)CC[C@@]34C)[C@@H]12 (single isomer, unassigned)",13.2 µM,–
"C=C(COCCc1ccc(OC)cc1)[C@@H]1CC[C@]2(C(=O)N[C@@H](CC(C)C)C(=O)O)CC[C@]3(C)[C@H](CC[C@H]4C3(C)CC[C@H]3C(C)(C)[C@@H](O)CC[C@@]34C)[C@@H]12 (single isomer, unassigned)",3.34 µM,–
"C=C(COCCc1ccccc1)[C@@H]1CC[C@]2(C(=O)N[C@@H](CC(C)C)C(=O)O)CC[C@]3(C)[C@H](CC[C@H]4C3(C)CC[C@H]3C(C)(C)[C@@H](O)CC[C@@]34C)[C@@H]12 (single isomer, unassigned)",2.47 µM,–
CSCC[C@@H](C=O)NC(=O)[C@H](CC(C)C)NC(=O)[C@H](CC(C)C)NC(C)=O (Ac-Leu-Leu-Met-aldehyde),5.25 µM,–
"C=C(C)[C@@H]1CC[C@]2(C(=O)O)CC[C@]3(C)[C@H](CC[C@H]4C3(C)CC[C@H]3C(C)(C)[C@@H](OC(=O)C5CC=CCC5C(=O)O)CC[C@@]34C)[C@@H]12 (single isomer, unassigned)",2.96 µM,–
"C=C(C)[C@@H]1CC[C@]2(C(=O)NCCCCCCCC(=O)N[C@@H](CC(C)C)[C@H](O)CC(=O)O)CC[C@]3(C)[C@H](CC[C@H]4C3(C)CC[C@H]3C(C)(C)[C@@H](O)CC[C@@]34C)[C@@H]12 (single isomer, unassigned)",> 40 µM,–
"C=C(COCCc1ccc(F)cc1)[C@@H]1CC[C@]2(C(=O)N[C@@H](CC(C)C)C(=O)O)CC[C@]3(C)[C@H](CC[C@H]4C3(C)CC[C@H]3C(C)(C)[C@@H](O)CC[C@@]34C)[C@@H]12 (single isomer, unassigned)",2.4 µM,–
"C=C(C)[C@@H]1CC[C@]2(C(=O)O)CC[C@]3(C)[C@H](CC[C@H]4C3(C)CC[C@H]3C(C)(C)[C@@H](OC(=O)c5cccc(Br)c5)CC[C@@]34C)[C@@H]12 (single isomer, unassigned)",7.05 µM,–
"C=C(C)[C@@H]1CC[C@]2(C(=O)O)CC[C@]3(C)[C@H](CC[C@H]4C3(C)CC[C@H]3C(C)(C)[C@@H](OC(=O)c5ccc(OC)c(OC)c5)CC[C@@]34C)[C@@H]12 (single isomer, unassigned)",> 40 µM,–
"C=C(C)[C@@H]1CC[C@]2(C(=O)O)CC[C@]3(C)[C@H](CC[C@H]4C3(C)CC[C@H]3C(C)(C)[C@@H](OC(=O)COCC(=O)O)CC[C@@]34C)[C@@H]12 (single isomer, unassigned)",> 40 µM,–
"C=C(C)[C@@H]1CC[C@]2(C(=O)O)CC[C@]3(C)[C@H](CC[C@H]4C3(C)CC[C@H]3C(C)(C)[C@@H](OC(=O)c5cc(OC)c(OC)cc5OC)CC[C@@]34C)[C@@H]12 (single isomer, unassigned)",10.9 µM,–
"C=C(C)[C@@H]1CC[C@]2(C(=O)N[C@@H](CC(C)C)C(=O)O)CC[C@]3(C)[C@H](CC[C@H]4C3(C)CC[C@H]3C(C)(C)[C@@H](O)CC[C@@]34C)[C@@H]12 (single isomer, unassigned)",> 40 µM,–
"C=C(CBr)[C@@H]1CC[C@]2(C(=O)N[C@@H](CC(C)C)C(=O)O)CC[C@]3(C)[C@H](CC[C@H]4C3(C)CC[C@H]3C(C)(C)[C@@H](O)CC[C@@]34C)[C@@H]12 (single isomer, unassigned)",5.85 µM,–
"C=C(C)[C@@H]1CC[C@]2(C(=O)O)CC[C@]3(C)[C@H](CC[C@H]4C3(C)CC[C@H]3C(C)(C)[C@@H](OC(=O)c5ccccc5Br)CC[C@@]34C)[C@@H]12 (single isomer, unassigned)",7.99 µM,–
C=C(C)[C@@H]1CC[C@]2(C(=O)O)CC[C@]3(C)[C@H](CC[C@@H]4[C@@]5(C)CC[C@H](OC(=O)CC(C)(C)C(=O)O)C(C)(C)[C@@H]5CC[C@]43C)[C@@H]12 [BEVIRIMAT],9.2 µM,EC50 [2]: < 0.01 µM; inhibition (Homo sapiens [3]): inactive; IC50 [4]: 26.3 µM; EC50 [5]: < 0.01 µM
"C=C(COCCc1ccc(Cl)cc1)[C@@H]1CC[C@]2(C(=O)N[C@@H](CC(C)C)C(=O)O)CC[C@]3(C)[C@H](CC[C@H]4C3(C)CC[C@H]3C(C)(C)[C@@H](O)CC[C@@]34C)[C@@H]12 (single isomer, unassigned)",1.8 µM,Ratio IC50 (Homo sapiens [6]): 3; Ratio IC50 (Homo sapiens [7]): 3
"C=C(COCCC)[C@@H]1CC[C@]2(C(=O)N[C@@H](CC(C)C)C(=O)O)CC[C@]3(C)[C@H](CC[C@H]4C3(C)CC[C@H]3C(C)(C)[C@@H](O)CC[C@@]34C)[C@@H]12 (single isomer, unassigned)",3.67 µM,–
"C=C(C)[C@@H]1CC[C@]2(C(=O)O)CC[C@]3(C)[C@H](CC[C@H]4C3(C)CC[C@H]3C(C)(C)[C@@H](OC(=O)c5ccc6c(c5)OCO6)CC[C@@]34C)[C@@H]12 (single isomer, unassigned)",> 40 µM,–
"C=C(C)[C@@H]1CC[C@]2(C(=O)O)CC[C@]3(C)[C@H](CC[C@H]4C3(C)CC[C@H]3C(C)(C)[C@@H](OC(=O)c5cc(OC)c(OC)c(OC)c5)CC[C@@]34C)[C@@H]12 (single isomer, unassigned)",> 40 µM,–
"C=C(C)[C@@H]1CC[C@]2(C(=O)O)CC[C@]3(C)[C@H](CC[C@H]4C3(C)CC[C@H]3C(C)(C)[C@@H](OC(=O)Cc5cccc(CC(=O)O)c5)CC[C@@]34C)[C@@H]12 (single isomer, unassigned)",1.42 µM,Ratio IC50 (Homo sapiens [8]): 6; Ratio IC50 (Homo sapiens [6]): 4; Ratio IC50 (Homo sapiens [7]): 4
"C=C(C)[C@@H]1CC[C@]2(C(=O)O)CC[C@]3(C)[C@H](CC[C@H]4C3(C)CC[C@H]3C(C)(C)[C@@H](OC(=O)c5ccccc5)CC[C@@]34C)[C@@H]12 (single isomer, unassigned)",11.1 µM,–
"C=C(C)[C@@H]1CC[C@]2(C(=O)O)CC[C@]3(C)[C@H](CC[C@H]4C3(C)CC[C@H]3C(C)(C)[C@@H](OC(=O)c5ccc(Br)cc5)CC[C@@]34C)[C@@H]12 (single isomer, unassigned)",> 40 µM,–
"C=C(COCCc1ccc(Br)cc1)[C@@H]1CC[C@]2(C(=O)N[C@@H](CC(C)C)C(=O)O)CC[C@]3(C)[C@H](CC[C@H]4C3(C)CC[C@H]3C(C)(C)[C@@H](O)CC[C@@]34C)[C@@H]12 (single isomer, unassigned)",1.56 µM,Ratio IC50 (Homo sapiens [6]): 3; Ratio IC50 (Homo sapiens [7]): 3
"C=C(COCCN1CCOCC1)[C@@H]1CC[C@]2(C(=O)N[C@@H](CC(C)C)C(=O)O)CC[C@]3(C)[C@H](CC[C@H]4C3(C)CC[C@H]3C(C)(C)[C@@H](O)CC[C@@]34C)[C@@H]12 (single isomer, unassigned)",3.13 µM,–
